# Compound activity as filed in PubChem.
# EBNA-1 inhibitor – blocks EBNA-1 binding to DNA; 300,000 compounds, 0.34% hits; EBNA-1 DNA binding, fluorescence polarization; inhibition, % at 14.8 µM; in the data active = inhibition above about 28%
# UBC13 polyUb – human UBC13 polyubiquitination inhibition; 330,000 compounds, 0.47% hits; inhibition, % at 20 µM; UBC13 polyubiquitin chain formation, TR-FRET; AID 485273; P61088; in the data active = inhibition above about 45%, passing the limit was not always enough
# Target sequence (P61088 whole entry, looked up): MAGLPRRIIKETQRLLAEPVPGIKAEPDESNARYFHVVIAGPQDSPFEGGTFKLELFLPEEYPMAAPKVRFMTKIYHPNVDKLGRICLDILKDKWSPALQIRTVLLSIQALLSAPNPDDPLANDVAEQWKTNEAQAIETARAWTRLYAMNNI
# ZTA counter – ZTA (EBV) inhibition in EBNA-1 counter-screen. 320,000 compounds, 0.15% hits. ZTA-DNA binding, fluorescence polarization. inhibition, % at 11 µM. AID 2234. P03206; in the data active = inhibition above about 33%
# Target sequence (P03206 whole entry, looked up): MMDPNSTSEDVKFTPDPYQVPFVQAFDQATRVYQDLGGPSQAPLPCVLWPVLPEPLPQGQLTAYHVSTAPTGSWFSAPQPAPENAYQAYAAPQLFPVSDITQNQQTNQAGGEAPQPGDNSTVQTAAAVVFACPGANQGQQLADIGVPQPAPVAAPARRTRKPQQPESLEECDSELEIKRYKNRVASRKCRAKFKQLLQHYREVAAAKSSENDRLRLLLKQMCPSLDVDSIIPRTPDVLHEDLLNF
# PfM18AAP inh – blocks P. falciparum M18 aspartyl aminopeptidase; recombinant PfM18AAP, H-Glu-NHMec fluorogenic cleavage; inhibition, % at 7.35 µM; 290,000 compounds, 1.2% hits; AID 1822;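 active = inhibition above the campaign mean inhibition over all tested compounds plus 3 SD, cut at about 28% in these data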;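 note: 0% = plate median of test compound wells and 100% = 2 mM ZnCl2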
# Apaf1 inhib – human Apaf-1 inhibition; AID 489030; inhibition, % at 20 µM; O14727; 330,000 compounds, 0.71% hits; reconstituted apoptosome caspase-3 activity, DEVD-Rh110 fluorescence; active = inhibition of at least 40% at 20 µM;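 note: plate controls were DMSO wells for no effect and DEVD-CHO caspase inhibitor wells for full effect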
#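 System – cell-free apoptosome with Apaf-1, procaspase-3 and caspase-9 · Buffer or medium – pH 7.5 Hepes buffer with CHAPS, BSA, DTT · Also added – cytochrome c with DEVD-Rh110 · Times – 30 min compound preincubation, 50 min activation, room temperature · Technique – Rh110 fluorescence intensity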
# PfGluPho inh – PfG6PD (Plasmodium falciparum) enzyme inhibition. PfGluPho enzyme, NADPH resazurin-diaphorase fluorescence. AID 504690. 350,000 compounds, 0.78% hits. inhibition, % at 20 µM;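 active = inhibition reaching at least a set limit at 20 µM in the primary screen, cut at about 59% in these data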;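 note: 0% = DMSO wells with substrate and 100% = DMSO wells lacking glucose-6-phosphate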
# PfGluPho conf – PfG6PD inhibition, single-dose confirmed; 2,400 compounds, 34% hits; shares compounds with PfGluPho inh; recombinant PfGluPho, NADPH-diaphorase-resazurin fluorescence; inhibition, % at 20 µM;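 active = inhibition of at least 50% at 20 µM in any single replicate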;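 note: 0% = DMSO with substrate and 100% = DMSO lacking glucose-6-phosphate substrate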
# Diaphorase 10uM – diaphorase inhibition or oxidation at 10 uM NADPH. diaphorase-coupled resazurin reduction, fluorescence, NADPH 10 uM. 820 compounds, 39% hits. shares compounds with PfGluPho inh. inhibition, % at 20 µM. AID 504862;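 active = average inhibition reaching 50% or more with the compound at 20 µM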;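 note: resorufin red fluorescence formed as diaphorase reduces resazurin using NADPH; 0% = DMSO with enzyme and 100% = DMSO without enzyme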
# Diaphorase 30uM – inhibits diaphorase or oxidizes, flagging false PfG6PD hits. shares compounds with PfGluPho inh. Diaphorase/resazurin coupled assay, resorufin fluorescence, 30 uM NADPH. inhibition, % at 20 µM. 820 compounds, 29% hits. AID 504863;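 active = inhibition averaging 50% or more, tested at 20 µM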;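 note: 0% = DMSO with enzyme and 100% = DMSO wells lacking diaphorase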
# Starred values were filed as active, the others as inactive; ? = inconclusive; / = no result given. The list is not random: actives were taken first. Their share in the collection is about 2.9%.
SMILES,EBNA-1 inhibitor,UBC13 polyUb,ZTA counter,PfM18AAP inh,Apaf1 inhib,PfGluPho inh,PfGluPho conf,others
COC1C=CC(CNC(=O)c2cc3c(=O)n4cccc(C)c4nc3n2C)(OC)O1 (stereo unspecified),-13,-1,-12,0,-1,79*,-7,
Nc1nc2cc(S(=O)(=O)N3CCOCC3)ccc2o1,/,1,/,/,-2,69*,25,
O=C(COc1cccc(F)c1)Nc1nc(-c2ccccn2)cs1,/,/,/,/,/,62*,6,
CCOC(=O)CN1NC2(CCC(C(C)(C)C)CC2)NC1=S (stereo unspecified),-4,-3,6,0,6,-1,/,
C[C@@H]1CN([C@@H](C)CO)C(=O)CCCn2cc(nn2)CO[C@H]1CN(C)S(=O)(=O)c1ccc(C#N)cc1,/,/,/,/,/,-19,/,
CCC1CCCCN1C(=O)c1ccc2nc(Cc3ccc(OC)cc3)oc2c1 (stereo unspecified),7,6,4,0,11,2,/,
CC(OC(=O)CCN=C1NS(=O)(=O)c2ccccc21)C(=O)Nc1ccc(N(C)C)cc1 (stereo unspecified),-8,-8,4,/,0,70*,5,
CCCCC1=CC2=C(c3ccco3)C(=O)C(C)(OC(=O)c3ccc(OC)cc3)C(=O)C2=CN1CCc1ccccn1 (stereo unspecified),4,14,5,/,7,24,/,
C/C(Cn1nnc([N+](=O)[O-])n1)=N\NC(=O)c1cccc(Cl)c1,-1,1,3,-6,-3,68*,59*,Diaphorase 10uM=27;Diaphorase 30uM=26
O=C(O)c1ccccc1O,-1,3,11,4,-7,-2,/,
COc1cc(/C=N/NC(=O)c2cccnc2)ccc1OS(=O)(=O)c1cc(C)ccc1C,-7,/,-3,4,/,27,/,
O=C(/C=C\c1ccc(-c2ccccc2)o1)c1ccccc1,-4,-6,1,-10,5,74*,-8,
Nn1c(CSc2nc3ccccc3o2)nnc1CSc1nc2ccccc2o1,-5,9,2,-6,7,87*,60*,Diaphorase 10uM=56*;Diaphorase 30uM=48
O=C(CSc1nccc(-c2cccs2)n1)Nc1cccc(Cl)c1Cl,4,8,1,-7,-13,8,/,
O=C(c1ccc2c(c1)N(Cc1ccccc1)C(=O)c1ccccc1S2)N1CCCC1,-13,0,-20,6,5,102*,72*,Diaphorase 10uM=62*;Diaphorase 30uM=63*
O=C(CN1c2cccc3cccc(c23)S1(=O)=O)NCc1ccccc1Cl,/,/,/,/,/,-3,/,
Cc1ccccc1OCc1nc2ccc(S(=O)(=O)N3CCOCC3)cc2[nH]1,14,-9,19,-19,-7,64*,28,
O=C(CN(C(=O)CSc1nc2ccccc2o1)c1cccc(F)c1)NC1CCCCC1,14,-1,5,-6,-9,4,/,
O=C(c1ccco1)N1CCN(CCCCN2C(=O)c3ccccc3C2=O)CC1,-11,-2,-18,-1,-2,-1,/,
Cc1cccc(NC(=O)c2ccc(N(C)C3CCCCC3)c([N+](=O)[O-])c2)n1,-5,4,-9,-3,-4,60*,-9,
O=C(Nc1nc2nccc(-c3ccccc3)n2n1)C(Cl)(Cl)Cl,8,3,-8,3,12,-4,/,
CC(=O)[C@@H]1[C@@H](C(=O)c2ccc(F)cc2)[C@]2(C(=O)Nc3ccccc32)[C@H]2C=Cc3cc(F)ccc3N12,3,12,5,5,-9,9,/,
COc1ccccc1OCCCn1cc(C#N)c2ccccc21,-1,12,7,5,26,113*,69*,Diaphorase 10uM=65*;Diaphorase 30uM=58*
CC(O)(CC(=O)O)CC(=O)O,4,4,7,/,-11,/,/,
O=C(COC(=O)c1ccc([N+](=O)[O-])s1)NCCc1ccccc1,/,-7,7,/,33,6,/,
SMILES,EBNA-1 inhibitor,UBC13 polyUb,ZTA counter,PfM18AAP inh,Apaf1 inhib,PfGluPho inh,PfGluPho conf,others
Cc1ccc(S(=O)(=O)Nc2nc(C)c(C(=O)N/N=C/c3ccccc3)s2)cc1,10,-15,17,-12,25,76*,67*,Diaphorase 10uM=62*;Diaphorase 30uM=48
Cc1cc(OCC(=O)Nc2ccncc2)cc(C)c1Cl,-1,4,-4,-5,-3,-1,/,
CCOc1ccc(NC(=O)CN(C)C(=O)c2n[nH]c(=O)c3ccccc23)cc1OCC,/,0,/,/,-4,-8,/,
Cc1nc2ccccc2c2oc(C(=O)N3CCN(C4CCCCC4)CC3)cc12,6,10,5,-6,7,-4,/,
Cc1ccc(C(=O)COC(=O)c2c(C)cc(=O)oc2C)cc1[N+](=O)[O-],6,3,10,-5,5,67*,-13,
CCOC(=O)c1cc(-c2ccccc2)sc1NC(=O)c1ccc(OC)c(OC)c1,5,?,-9,22,-1,78*,47,
Cc1ccc(S(=O)(=O)c2nnn3c2nc(N2CCCCC2)c2ccccc23)cc1,0,12,1,-6,21,72*,25,
C/C(CC(=O)NCc1ccco1)=N\NC(=O)Cc1cccc2ccccc12,-12,-8,2,5,2,-10,/,
O=C(COC(=O)c1cccs1)Nc1cccc(S(=O)(=O)N2CCCCC2)c1,/,18,/,/,-1,11,/,
COc1ccc(C2Nc3cccc4cccc(c34)N2)cc1,0,-26,-1,4,3,69*,37,
Cc1ccc2nc(N(CCCN(C)C)C(=O)c3ccc4ncsc4c3)sc2c1,-9,11,-25,5,9,60*,-8,
CN1CCSc2ccc(C(=O)NCc3ccccc3F)cc21,-4,12,9,7,11,63*,14,
O=C(Nc1ccc2c(c1)OCCO2)c1cc2ccccc2o1,4,-7,3,-4,-12,72*,28,
CCOc1ccccc1NC(=O)CCCNC(=O)Cn1cnc2sc(C)c(C)c2c1=O,5,7,11,0,4,67*,45,
O=C1c2ccccc2C(=O)N1OCc1cccc(Cl)c1,-2,8,3,-20,5,-15,/,
Cc1ccc(NC(=O)c2cc(N3C(=O)C=CC3=O)ccc2Cl)cc1C,-2,-9,-2,8,17,77*,81*,Diaphorase 10uM=0;Diaphorase 30uM=-8
Cc1ccc2[nH]c3c(c2c1)CCCC3NCCO (stereo unspecified),1,-4,-7,-5,16,-11,/,
CC(=O)Nc1ccc(OCC(=O)NCc2ccc3c(c2)OCO3)cc1,2,14,2,-9,-7,-3,/,
Cc1cccc(NC(=O)c2ccc(N3CCCCC3)c([N+](=O)[O-])c2)n1,13,-25,-15,-4,18,98*,25,
COc1ccc(C(=O)NNC(=O)CNC(=O)C2CCCCC2)cc1,-6,-2,12,-5,-5,-9,/,
CCOc1ccc(-n2c(N)c(C(=O)NCc3ccco3)sc2=S)cc1,-4,-3,-8,15,4,85*,31,
